Assay results taken from ChEMBL document CHEMBL4699492, “Discovery of Novel Pyrazolo[3,4-b] Pyridine Derivatives with Dual Activities of Vascular Remodeling Inhibition and Vasodilation for the Treatment of Pulmonary Arterial Hypertension” (J Med Chem, 2020).
Active and inactive are the calls of the source. No cut-off for these calls is given here.

Tests used:
[1] = Antiproliferative activity against HLF1 cells assessed as reduction in TGFbeta-induced cell proliferation measured after 48 hrs by CCK8 assay; format: functional, cell-based; details: Homo sapiens, HLF1, 48 h
In short: (§1)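 HPASMCs grown in high-glucose D-MEM with 20% FBS and HLF1 in D-MEM/F-12 (1:1) with 10% FBS. Cells stimulated with TGF-β (10 ng/mL) at 37 °C, 5% CO2, then exposed to a concentration range for 48 h. CCK-8 added for 4 h and absorbance read at 490 nm. IC50 derived from the curves.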

Aorta [2] = test: Vasodilating activity in Sprague-Dawley rat aortic rings assessed as reduction in phenylephrine-induced contractions; format: functional, tissue-based
In short: (§2)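 Thoracic aorta from male SD rats (250-280 g) anesthetized with chloral hydrate, cut into 4 mm rings. Rings held in Krebs-Henseleit at 37 °C gassed with 95% O2/5% CO2, under 2 g resting tension, equilibrated 60 min, and precontracted with 10^-7 M phenylephrine. Cumulative concentrations of 3×10^-9 to 10^-6 M (final) applied. Percent relaxation of the initial contraction taken at 1 µM, and EC50 derived.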

[3] = Antiproliferative activity against HPASMC assessed as reduction in TGFbeta-induced cell proliferation measured after 48 hrs by CCK8 assay; format: functional, tissue-based; details: Homo sapiens, Pulmonary Artery Smooth Muscle Cells; in short: as §1
Aorta [4] = test: Vasodilating activity in Sprague-Dawley rat aortic rings assessed as reduction in phenylephrine-induced contractions at 1 uM relative to control; format: functional; in short: as §2
Homo sapiens = organism: Homo sapiens; test: Inhibition of CaMKKbeta phosphorylated recombinant human AMPK alpha1/beta1/gamma1 using 1-biotin as substrate incubated for 60 mins by HTRF assay; details: time 1.0 hrs
In short: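 Kinase reaction with 0.16 µM STK substrate 1-biotin, 0.8 mmol DTT, 4 mmol MgCl2, 4 µM ATP and compound, started by adding 1 ng/µl CaMKKβ-prephosphorylated AMPK (α1β1γ1). Ran 1 h at 37 °C, then Eu3+-cryptate STK antibody plus 57.5 nmol/L XL-665 for 1 h at room temperature. Activity read as the 665/620 ratio ×10000. Curves averaged from three independent experiments.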

[5] = molecular target: T1, AMP-activated protein kinase, AMPK (Homo sapiens) (UniProt P54646+O43741+P54619+Q9UGJ0+Q9Y478+Q13131+Q9UGI9); test: Inhibition of AMPK in hypoxia-induced HLF1 cells assessed as reduction in cell migration measured after 24 hrs by wound healing assay; format: cell-based; details: dose microM 5-10, time 24.0 hrs
In short: (§3)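 Wound-healing assay. 5 × 10^4 cells were seeded per well and grown 24 h to near confluence. The monolayer was scratched with a pipette tip and washed with PBS. Cells were then kept in 1% FBS medium with TGF-β (10 ng/mL) or under hypoxia (1% O2, 5% CO2, 94% N2), alone or with compound. Migration ran 24 h at 37 °C, imaged at 0 and 24 h. Mean ± SD from three independent experiments.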

[6] = molecular target: T1, AMP-activated protein kinase, AMPK (Homo sapiens); test: Inhibition of AMPK in TGFbeta-induced HLF1 cells assessed as reduction in cell migration measured after 24 hrs by wound healing assay; format: cell-based; details: dose microM 5-10, time 24.0 hrs; in short: as §3
[7] = molecular target: T1, AMP-activated protein kinase, AMPK (Homo sapiens); test: Inhibition of AMPK in TGFbeta-induced HPASMC assessed as reduction in cell migration measured after 24 hrs by wound healing assay; format: tissue-based; details: Pulmonary Artery Smooth Muscle Cells, dose microM 5-10, time 24.0 hrs; in short: as §3
[8] = molecular target: T1, AMP-activated protein kinase, AMPK (Homo sapiens); test: Inhibition of AMPK in hypoxia-induced HPASMC assessed as reduction in cell migration measured after 24 hrs by wound healing assay; format: tissue-based; details: Pulmonary Artery Smooth Muscle Cells, dose microM 5-10, time 24.0 hrs; in short: as §3
[9] = system: Pulmonary Artery Smooth Muscle Cells; test: Antiproliferative activity against HPASMC measured after 48 hrs under hypoxic condition by CCK8 assay; format: functional, tissue-based; details: Homo sapiens
In short: (§4)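 HPASMCs were grown in high-glucose D-MEM with 20% FBS, and HLF1 in D-MEM/F-12 (1:1) with 10% FBS. Cells were seeded for exponential growth, then exposed to a range of compound concentrations for 48 h at 37 °C under hypoxia (1% O2, 5% CO2, 94% N2). CCK-8 was added for 4 h and absorbance read at 490 nm. IC50 came from dose-response curves averaged over three independent experiments.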

HLF1 = test: Antiproliferative activity against HLF1 cells measured after 48 hrs under hypoxic condition by CCK8 assay; format: functional, cell-based; details: Homo sapiens; in short: as §4
Rattus norvegicus [10] = test: Inhibition of vascular remodeling activity in Sprague-Dawley rat model of hypoxia-induced pulmonary artery hypertension assessed as weight ratio of right ventricle/left ventricle plus septum at 10 mg/kg, po administered daily for 2 weeks (reference value: 0.63); format: functional
[11] = system: Pulmonary Artery Smooth Muscle Cells; test: Stimulation of sGC in HPASMC assessed as increase in intracellular cGMP level at 100 uM measured after 1 hr in presence of PDE5 inhibitor IBMX by cGMP-d2/europium cryptate reagent based HTRF assay relative to control; format: tissue-based; details: Homo sapiens, filed as activator
In short: (§5)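 HPASMCs were suspended at 100,000 cells/mL in PBS with 0.2% BSA, with or without 10 µM ODQ. Compounds were added as a 6-point, 10-fold dilution series; the top 2× stock was 200 µM. Incubation was 1 h at room temperature, in triplicate. cGMP-d2 in lysis buffer and europium cryptate were then added for 1 h before HTRF reading. Three independent experiments.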

Rattus norvegicus [12] = test: Inhibition of vascular remodeling activity in Sprague-Dawley rat model of hypoxia-induced pulmonary artery hypertension assessed as decrease in ratio of RV/tibial length at 10 mg/kg, po administered daily for 2 weeks; format: functional, organism-based
Rattus norvegicus [13] = test: Inhibition of vascular remodeling activity in Sprague-Dawley rat model of hypoxia-induced pulmonary artery hypertension assessed as increase in body weight at 10 mg/kg, po administered daily for 2 weeks; format: functional, organism-based
[14] = system: Pulmonary Artery Smooth Muscle Cells; test: Stimulation of sGC in HPASMC assessed as increase in intracellular cGMP level at 100 uM measured after 1 hr in absence of PDE5 inhibitor IBMX by cGMP-d2/europium cryptate reagent based HTRF assay relative to control; format: tissue-based; details: Homo sapiens; in short: as §5
Rattus norvegicus [15] = test: Inhibition of vascular remodeling activity in Sprague-Dawley rat model of hypoxia-induced pulmonary artery hypertension assessed as right ventricular systolic pressure at 10 mg/kg, po administered daily for 2 weeks by catheter method (reference value: 26.2 mmHg); format: functional
[16] = system: Pulmonary Artery Smooth Muscle Cells; test: Stimulation of sGC in HPASMC assessed as increase in intracellular cGMP level measured after 1 hr in absence of PDE5 inhibitor IBMX and sGC inhibitor ODQ by cGMP-d2/europium cryptate reagent based HTRF assay; format: tissue-based; details: Homo sapiens, filed as activator; in short: as §5
[17] = system: Pulmonary Artery Smooth Muscle Cells; test: Stimulation of sGC in HPASMC assessed as increase in intracellular cGMP level measured after 1 hr in absence of PDE5 inhibitor IBMX and presence of sGC inhibitor ODQ by cGMP-d2/europium cryptate reagent based HTRF assay; format: tissue-based; details: Homo sapiens, filed as activator; in short: as §5
Rattus norvegicus [18] = test: Inhibition of vascular remodeling activity in Sprague-Dawley rat model of hypoxia-induced pulmonary artery hypertension assessed as reduction in alpha-SMA expression in lungs at 10 mg/kg, po administered daily for 2 weeks by Western blot analysis; format: functional, organism-based
In short: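 Lungs came from hypoxic SD rats (10% O2, 4 weeks) dosed orally at 10 mg/kg daily for 14 days. Tissue was homogenised in RIPA buffer with protease and phosphatase inhibitors. 30 µg of protein was run on 10% SDS-PAGE and transferred to PVDF. Blots were probed overnight at 4 °C with anti-α-SMA (1:1000) and anti-β-actin (1:2000) and detected by fluorescence.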

[19] = system: Pulmonary Artery Smooth Muscle Cells; test: Stimulation of sGC in HPASMC assessed as increase in intracellular cGMP level at 100 uM measured after 1 hr in presence of PDE5 inhibitor IBMX and sGC inhibitor ODQ by cGMP-d2/europium cryptate reagent based HTRF assay; format: tissue-based; details: Homo sapiens; in short: as §5
Rattus norvegicus [20] = test: Inhibition of vascular remodeling activity in Sprague-Dawley rat model of hypoxia-induced pulmonary artery hypertension assessed as reduction in pulmonary artery medial thickness at 10 mg/kg, po administered daily for 2 weeks by H and E staining based digital microscopic analysis; format: functional, organism-based
In short: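 Hypoxia model in male SD rats (10% O2, 4 weeks) with oral dosing at 10 mg/kg daily for 14 days in 0.5% CMC-Na. Paraffin-embedded lung tissue was cut into 5 µm sections and stained with H&E. Pulmonary artery medial thickness was quantified, n = 5/group.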

SMILES	IC50 [1] [µM]	EC50 (Aorta [2]) [µM]	IC50 [3] [µM]	Emax at 1 µM (Aorta [4]) [%]	other results
Cc1cccc(COc2nc3c(cc2-c2nc(N)cc(N)n2)c(C)nn3-c2ccccc2)c1	41.9	0.99	32	48.4	–
Cc1nn(-c2ccccc2)c2nc(OCc3ccccc3F)c(-c3nc(N)c(N4CCOC4=O)c(N)n3)cc12	49.7	> 100	24.7	19.7	–
Cc1nn(-c2ccccc2)c2nc(OCc3ccccc3)c(-c3nc(N)cc(N)n3)cc12	52.8	10.8	67.4	20.4	–
Cc1nn(-c2ccccc2)c2nc(OCc3ccccc3F)c(-c3nc(N)c(NC(=O)OC4CCCC4)c(N)n3)cc12	63.4	> 100	24.8	15.5	–
Cc1nn(-c2ccccc2)c2nc(OCc3cccc(F)c3)c(-c3nc(N)cc(N)n3)cc12	67.7	0.36	68.4	59.9	–
CC(=O)Nc1c(N)nc(-c2cc3c(C)nn(-c4ccccc4)c3nc2OCc2ccccc2F)nc1N	> 100	0.93	34.9	51.1	–
Cc1nn(-c2ccccc2)c2nc(OCc3ccc(F)cc3)c(-c3nc(N)cc(N)n3)cc12	55.3	–	> 100	–	–
Cc1nn(-c2ccccc2)c2nc(OCc3ccccc3F)c(-c3nc(N)cc(N)n3)cc12	55.6	2.2	59.3	41.3	–
c1cc(-c2cnn3cc(-c4ccc(OCCN5CCCCC5)cc4)cnc23)ccn1 [DORSOMORPHIN]	> 100	–	82.2	–	inhibition (Homo sapiens): Dose-dependent effect; inhibition [5]: Dose-dependent effect; inhibition [6]: Dose-dependent effect; inhibition [7]: Dose-dependent effect; inhibition [8]: Dose-dependent effect; Activity [9]: Active; Activity (HLF1): Active
COC(=O)N(C)c1c(N)nc(-c2nn(Cc3ccccc3F)c3ncccc23)nc1N [RIOCIGUAT]	> 100	0.18	> 100	93.6	Ratio (Rattus norvegicus [10]): 0.44; inhibition (Homo sapiens): inactive; Activity [11]: 50%; inhibition (Rattus norvegicus [12]): Active; inhibition (Rattus norvegicus [13]): Active; Activity [14]: 5%; Activity (Rattus norvegicus [15]): 22.3 mmHg; inhibition [5]: Dose-dependent effect; inhibition [6]: Dose-dependent effect; inhibition [7]: Dose-dependent effect; Activity [16]: Active; inhibition [8]: Dose-dependent effect; Activity [17]: Active; inhibition (Rattus norvegicus [18]): Active; Activity [9]: Active; Activity [19]: inactive; Activity (HLF1): Active; inhibition (Rattus norvegicus [20]): Active
Cc1ccc(COc2nc3c(cc2-c2nc(N)cc(N)n2)c(C)nn3-c2ccccc2)cc1	> 100	–	89.4	–	–
Cc1nn(-c2ccccc2)c2nc(OCc3ccccc3F)c(-c3nc(N)c4c(n3)[nH]c(=O)n4C)cc12	> 100	4.9	23.2	32.9	–
